33 molecules from ChEMBL document CHEMBL1148395, “Synthesis, biological properties, and molecular modeling investigations of novel 3,4-diarylpyrazolines as potent and selective CB(1) cannabinoid receptor antagonists” (J Med Chem, 2004) can be followed below.

For data set [1], the target named is T1, Cannabinoid receptor 1 (Homo sapiens, UniProt P21554). Put plainly: Antagonistic activity towards cannabinoid receptor 1 expressed as [3H]Arachidonic acid release in CHO cells. It counts as functional, cell-based. Particulars: read-out: pA2 (converted).
Data set [2] has as its target T1, Cannabinoid receptor 1. Put plainly: biochemical. In kind it is cell-based, CHO.
In data set [3] the target is Cannabinoid receptor 2 (Homo sapiens, UniProt P34972). The data set can be described thus: Affinity to displace CP-55940 binding from Cannabinoid receptor 2 of human expressed in CHO cells. In kind it is cell-based. A digest of the protocol: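 Bound and free ligand separated by glass-fibre filtration, filter radioactivity counted by liquid scintillation. IC50 values from at least two independent measurements combined and converted to Ki by Cheng-Prusoff.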

The nature of data set [4]: Mean percentage of compound transport through membrane; expressed as membrane transport. In kind it is ADME. A digest of the protocol: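 Transport across a PK1 LLC MDR (human MDR1) cell monolayer with compound at 1 µg/mL added to one side. Membrane passage taken as the mean percentage of compound moved bottom-to-top and top-to-bottom at 3 h after addition.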
The nature of data set [5]: Partition coefficient (logP). It counts as physicochemical. Particulars: octanol/water. A digest of the protocol:
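n-Octanol/water partition measured by RP-HPLC following an OECD method. Mobile phase buffered at pH > 11 on an aluminum-based octadecyl stationary phase.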

In data set [6] the target is Cannabinoid receptor 1 (Rattus norvegicus) (UniProt P20272). Put plainly: In vivo effective dose to antagonise cannabinoid receptor 1 agonist (CP-55940) induced hypotension in rat upon peroral administration. It counts as functional, organism-based.
Data set [7] in a line: Mean percentage of compound transport through P-glycoprotein; expressed as p-glycoprotein affinity. In kind it is ADME. A digest of the protocol:
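Human MDR1 P-glycoprotein transport across a monolayer of PK1 LLC MDR cells; compound added at 1 µg/mL to one side. Bottom-to-top and top-to-bottom transport measured; Pgp factor taken as the ratio of bottom-to-top to top-to-bottom transport, given as mean percentage of compound transported.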

Data set [8] deals with Cannabinoid receptor 1 (Mus musculus) (UniProt P47746). Put plainly: In vivo least effective dose required to antagonise cannabinoid receptor 1 agonist (WIN-55212) induced hypothermia in mouse upon peroral administration.

The structures appear in SMILES notation.

Chain of Cannabinoid receptor 1 (Rattus norvegicus) (P20272 whole entry): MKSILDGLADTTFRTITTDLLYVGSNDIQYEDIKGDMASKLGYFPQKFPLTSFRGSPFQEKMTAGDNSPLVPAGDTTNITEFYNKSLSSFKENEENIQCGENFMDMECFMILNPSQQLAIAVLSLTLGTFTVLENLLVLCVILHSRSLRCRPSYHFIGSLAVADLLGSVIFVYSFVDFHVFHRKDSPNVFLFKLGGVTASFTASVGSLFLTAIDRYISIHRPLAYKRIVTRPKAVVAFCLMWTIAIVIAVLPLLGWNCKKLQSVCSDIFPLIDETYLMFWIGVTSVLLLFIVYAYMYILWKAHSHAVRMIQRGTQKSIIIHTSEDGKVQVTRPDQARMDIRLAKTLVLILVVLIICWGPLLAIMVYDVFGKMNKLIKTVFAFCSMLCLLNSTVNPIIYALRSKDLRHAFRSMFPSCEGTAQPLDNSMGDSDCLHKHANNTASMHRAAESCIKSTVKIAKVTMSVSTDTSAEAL
Chain of Cannabinoid receptor 1 (Mus musculus) (P47746 whole entry, looked up): as the sequence (P20272 whole entry) above, with E95D counted along it
T1 sequence (P21554 whole entry): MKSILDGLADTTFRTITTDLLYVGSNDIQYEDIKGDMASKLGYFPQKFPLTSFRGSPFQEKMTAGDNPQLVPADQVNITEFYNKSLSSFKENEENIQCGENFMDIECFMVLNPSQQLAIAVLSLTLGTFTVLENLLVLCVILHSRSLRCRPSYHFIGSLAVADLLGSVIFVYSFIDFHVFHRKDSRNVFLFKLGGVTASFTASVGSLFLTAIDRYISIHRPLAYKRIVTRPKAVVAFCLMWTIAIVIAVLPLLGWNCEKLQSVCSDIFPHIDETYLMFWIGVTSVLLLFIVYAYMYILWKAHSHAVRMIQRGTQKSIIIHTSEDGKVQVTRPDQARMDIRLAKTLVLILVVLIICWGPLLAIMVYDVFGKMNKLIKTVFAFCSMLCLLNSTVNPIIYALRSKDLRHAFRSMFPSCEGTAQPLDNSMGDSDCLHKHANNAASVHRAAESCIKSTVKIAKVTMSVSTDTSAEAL
Chain of Cannabinoid receptor 2 (P34972 whole entry): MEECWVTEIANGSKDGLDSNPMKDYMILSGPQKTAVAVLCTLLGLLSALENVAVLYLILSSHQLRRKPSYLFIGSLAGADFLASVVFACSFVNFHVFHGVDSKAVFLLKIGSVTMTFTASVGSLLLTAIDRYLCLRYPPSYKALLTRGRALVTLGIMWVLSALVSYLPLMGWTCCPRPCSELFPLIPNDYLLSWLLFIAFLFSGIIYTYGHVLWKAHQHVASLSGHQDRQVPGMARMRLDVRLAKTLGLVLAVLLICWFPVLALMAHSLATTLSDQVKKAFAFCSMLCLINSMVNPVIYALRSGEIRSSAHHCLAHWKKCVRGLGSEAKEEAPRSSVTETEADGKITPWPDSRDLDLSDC

For `CNC(=NS(=O)(=O)c1cccc(Cl)c1)N1CC(c2ccccc2)C(c2ccc(Cl)cc2)=N1` (centres undefined), in data set [1], the Kb was 0.00251 µM. Also, the Ki is 0.0139 µM in data set [2] and above 1 µM in data set [3].
In data set [2], `O=C(NS(=O)(=O)c1ccc(Cl)cc1)N1CC(c2ccccc2)C(c2ccc(Cl)cc2)=N1` (centres undefined) gave an inhibitory constant (Ki) above 1 µM.
On to `C/N=C(\NS(=O)(=O)c1ccc2ccccc2c1)N1CC(c2ccccc2)C(c2ccc(Cl)cc2)=N1` (centres undefined), for which the Kb in data set [1] was 0.00316 µM. In data set [2], this molecule came in with an inhibition constant Ki of 0.0218 µM.
As for `C/N=C(\NS(=O)(=O)c1ccccc1)N1CC(c2ccccc2)C(c2ccc(Cl)cc2)=N1` (centres undefined), the Kb in data set [1] is 0.0316 µM. Besides, in data set [2], the Ki is 0.17 µM.
`CS/C(=N\S(=O)(=O)c1ccc(C(F)(F)F)cc1)N1CC(c2ccccc2)C(c2ccc(Cl)cc2)=N1` (centres undefined): the Kb in data set [1] was 0.0002 µM. Besides, the Ki is 0.0166 µM in data set [2] and above 1 µM in data set [3].
Turning to `C/N=C(\NS(=O)(=O)c1c(C)cc(C)cc1C)N1CC(c2ccccc2)C(c2ccc(Cl)cc2)=N1` (centres undefined), the Kb in data set [1] is 0.000398 µM. The same molecule displayed an inhibition constant Ki in data set [2] of 0.0542 µM.
`CN(C)/C(=N\S(=O)(=O)c1ccc(Cl)cc1)N1CC(c2ccccc2)C(c2ccc(Cl)cc2)=N1` (centres undefined): the Kb in data set [1] was 0.00316 µM. Besides, the Ki is 0.28 µM in data set [2] and above 1 µM in data set [3]. The values for the Activity in data set [4] and in data set [7] were 15.2 and 1.4, respectively. In data set [5], the log partition coefficient (logP) came to 4.8. This molecule gave an ED50 in data set [6] above 30 mg/kg.
With `CN=C(NS(=O)(=O)c1ccc(Cl)cc1)N1CC(c2ccc(F)cc2)C(c2ccc(Cl)cc2)=N1` (centres undefined), in data set [2], the inhibition constant (Ki) stood at 0.584 µM.
Regarding `NC(=NS(=O)(=O)c1ccc(Cl)cc1)N1CC(c2ccccc2)C(c2ccc(Cl)cc2)=N1` (centres undefined), the Kb in data set [1] is 0.000316 µM. In addition, the Ki in data set [2] is 0.0161 µM; in data set [3], above 1 µM. The Activity in data set [4] is 7; in data set [7], 1.7. The molecule further showed a logP in data set [5] of 4.3.
With `C/N=C(\NS(=O)(=O)c1ccc(C(F)(F)F)cc1)N1CC(c2ccccc2)C(c2ccc(Cl)cc2)=N1` (centres undefined), the LED in data set [8] stood at 3 mg/kg. The molecule also returned an ED50 in data set [6] of 8.9 mg/kg.
Consider `CN/C(=N\S(=O)(=O)c1ccc(Cl)cc1)N1CC(c2ccccc2)C(c2ccc(Cl)cc2)=N1` (centres undefined), for which the 50% effective dose (ED50) in data set [6] is 15 mg/kg.
With `N=C(NS(=O)(=O)c1ccc(F)cc1)N1CC(c2ccccc2)C(c2ccc(Cl)cc2)=N1` (centres undefined), in data set [1], the Kb was 0.001 µM. In addition, the inhibition constant Ki in data set [2] is 0.0526 µM; in data set [3], above 1 µM.
On to `Cc1ccc(S(=O)(=O)NC(=N)N2CC(c3ccccc3)C(c3ccc(Cl)cc3)=N2)cc1` (centres undefined), for which, in data set [1], the Kb was 0.00398 µM. For the same molecule, the inhibition constant Ki is 0.197 µM in data set [2] and above 1 µM in data set [3]. In addition, in data set [8], the LED was above 30 mg/kg. The molecule also came in with a median effective dose (ED50) in data set [6] above 30 mg/kg.
For `C/N=C(\NS(=O)(=O)c1cccc(C(F)(F)F)c1)N1CC(c2ccccc2)C(c2ccc(Cl)cc2)=N1` (centres undefined), in data set [1], the Kb is 0.000794 µM. Also, the Ki is 0.0365 µM in data set [2] and above 1 µM in data set [3].
Regarding `Cc1cc(C)c(S(=O)(=O)NC(=N)N2CC(c3ccccc3)C(c3ccc(Cl)cc3)=N2)c(C)c1` (centres undefined), in data set [1], the Kb is 0.000398 µM. Also, the Ki in data set [2] is 0.0242 µM; in data set [3], above 1 µM.
The molecule `C/N=C(\NS(=O)(=O)c1ccc(C(F)(F)F)cc1)N1C[C@H](c2ccccc2)C(c2ccc(Cl)cc2)=N1` registered an LED in data set [8] of 1 mg/kg. This molecule yielded an ED50 in data set [6] of 2 mg/kg.
Consider `CN=C(NS(=O)(=O)c1ccc(Cl)cc1)N1CC(c2ccc(Cl)cc2)C(c2ccc(Cl)cc2)=N1` (centres undefined), for which, in data set [2], the Ki was found to be 0.255 µM.
As for `C/N=C(\NS(=O)(=O)c1ccc(C)cc1)N1CC(c2ccccc2)C(c2ccc(Cl)cc2)=N1` (centres undefined), the Kb in data set [1] was 0.00251 µM.
Regarding `CN/C(=N/S(=O)(=O)c1ccc(C(F)(F)F)cc1)N1C[C@H](c2ccccc2)C(c2ccc(Cl)cc2)=N1`, the Kb in data set [1] was 0.001 µM. For the same molecule, the results for the Ki in data set [2] and in data set [3] were 0.0359 µM and 3.51 µM, respectively.
Regarding `COc1ccc(S(=O)(=O)NC(=N)N2CC(c3ccccc3)C(c3ccc(Cl)cc3)=N2)cc1` (centres undefined), the Kb in data set [1] was 0.00501 µM. In addition, the inhibition constant (Ki) in data set [2] is 0.196 µM; in data set [3], above 1 µM.
With `C/N=C(\NS(=O)(=O)c1ccc(Cl)cc1)N1CC(c2ccccc2)C(c2ccc(F)cc2)=N1` (centres undefined), the Kb in data set [1] is 0.0251 µM. Besides, the affinity in data set [2] corresponds to a Ki of 0.214 µM.
Turning to `CN/C(=N\S(=O)(=O)c1ccc(Cl)cc1)N1C[C@H](c2ccccc2)C(c2ccc(Cl)cc2)=N1`, the 50% effect level in data set [6] (ED50) was put at a dose of 5.5 mg/kg.
For `C/N=C(\NS(=O)(=O)c1ccccc1Cl)N1CC(c2ccccc2)C(c2ccc(Cl)cc2)=N1` (centres undefined), the Kb in data set [1] is 0.00501 µM. The inhibition constant Ki in data set [2] is 0.0754 µM; in data set [3], above 1 µM.
Turning to `CN=C(NS(=O)(=O)c1ccc(C(F)(F)F)cc1)N1C[C@@H](c2ccccc2)C(c2ccc(Cl)cc2)=N1`, the Kb in data set [1] is 0.0316 µM. The Ki in data set [2] is 0.293 µM; in data set [3], above 1 µM.
Turning to `CN=C(NS(=O)(=O)c1ccc(Cl)cc1)N1C[C@H](c2ccccc2)C(c2ccc(Cl)cc2)=N1` [IBIPINABANT], the Activity in data set [4] is given as 14.8; in data set [7], 1.4. Moreover, the log partition coefficient (logP) in data set [5] amounted to 4.8.
`CN(C)/C(=N\S(=O)(=O)c1ccc(F)cc1)N1CC(c2ccccc2)C(c2ccc(Cl)cc2)=N1` (centres undefined): the Kb in data set [1] is above 0.0316 µM. Further, the inhibitory constant (Ki) in data set [2] and in data set [3] was above 1 µM each time.
Take `CN=C(NS(=O)(=O)c1ccc(OC)cc1)N1CC(c2ccccc2)C(c2ccc(Cl)cc2)=N1` (centres undefined): the Kb in data set [1] was 0.01 µM. Also, the affinity in data set [2] corresponds to a Ki of 0.0229 µM.
As to `CNC(=NS(=O)(=O)c1ccc(C(F)(F)F)cc1)N1CC(c2ccccc2)C(c2ccc(Cl)cc2)=N1` (centres undefined), the Kb in data set [1] is 0.000501 µM. Also, the Ki in data set [2] was 0.221 µM; in data set [3], above 1 µM.
In turn, `C/N=C(\NS(=O)(=O)c1ccc(Cl)cc1)N1C[C@@H](c2ccccc2)C(c2ccc(Cl)cc2)=N1` yielded an ED50 in data set [6] above 30 mg/kg.
Take `C/N=C(\NS(=O)(=O)c1ccc(F)cc1)N1CC(c2ccccc2)C(c2ccc(Cl)cc2)=N1` (centres undefined): the Kb in data set [1] is 0.00316 µM. The values for the Ki in data set [2] and in data set [3] were 0.338 µM and above 1 µM, respectively.
In the case of `C/N=C(\NC(=O)c1ccc(Cl)cc1)N1CC(c2ccccc2)C(c2ccc(Cl)cc2)=N1` (centres undefined), the Kb in data set [1] was 0.002 µM. Also, affinity in data set [2] was put at a Ki of 0.0706 µM.
In turn, `N=C(NS(=O)(=O)c1ccc(Cl)cc1)N1CC(c2ccccc2)C(c2ccc(Cl)cc2)=N1` (centres undefined) registered an LED in data set [8] above 30 mg/kg. Further, the median effective dose (ED50) in data set [6] was above 30 mg/kg.
As for `C/N=C(\NS(=O)(=O)c1ccc(C(F)(F)F)cc1)N1C[C@@H](c2ccccc2)C(c2ccc(Cl)cc2)=N1`, the LED in data set [8] is above 30 mg/kg. In data set [6], the ED50 was above 30 mg/kg.
